Experimental data as given in ChEMBL document CHEMBL4257448, “Deciphering the origins of molecular toxicity of combretastatin A4 and its glycoconjugates: interactions with major drug transporters and their safety profiles in vitro and in vivo” (Medchemcomm, 2017).
Activity calls are given as the source filed them. The rule behind the calls is not given here.

Legend:
[1] = test system: HT-29; test: Cytotoxicity against human HT-29 cells assessed as reduction in cell viability after 72 hrs by MTT assay; format: functional, cell-based; conditions: HT-29, 72 h
Procedure, shortened: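 HT29 cells were cultured in RPMI-1640 with glutamine and 10% FBS, seeded at 2000–7500 cells/well, and exposed for 72 h to drug in DMSO (final DMSO <0.1%). MTT was added at 0.83 mg mL−1 final and incubated overnight, then cells were lysed in SDS/HCl and read at 570 nm. Survival was expressed as percent of drug-free control; five replicate wells.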

[2] = test system: MDA-MB-231; test: Cytotoxicity against human MDA-MB-231 cells assessed as reduction in cell viability up to 20 uM after 24 hrs by MTT assay; format: functional, cell-based
Procedure, shortened: (§1)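 Cells were grown as adherent monolayers at 37 °C in 5% CO2: SKOV3 in advanced DMEM, DU145 and MB231 in RPMI-1640 with glutamine and 10% FBS. They were seeded at 2000–7500 cells/well, treated on day 1 for 24 h with drug in DMSO (final DMSO <0.1%), then given MTT at 0.83 mg mL−1 final overnight. After SDS/HCl lysis, A570 was read as percent of drug-free control; five replicate wells.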

[3] = test system: SK-OV-3; test: Cytotoxicity against human SKOV3 cells assessed as reduction in cell viability up to 20 uM after 24 hrs by MTT assay; format: functional, cell-based; procedure, shortened: as §1
[4] = Cytotoxicity against HEK293FT cells assessed as reduction in cell viability up to 20 uM; format: cell-based; conditions: human
[5] = Cytotoxicity against HEK293FT cells expressing GLUT1 assessed as reduction in cell viability up to 20 uM; format: cell-based; conditions: human
[6] = molecular target: T1, Solute carrier family 22 member 6 (Homo sapiens, UniProt Q4U2R8); test: Inhibition of human OAT1 expressed in HEK293 cells assessed as 6-CF uptake after 5 mins by fluorescence assay; format: cell-based; conditions: for inhibition (INH): human, hek293, 5 min
T1 sequence (Q4U2R8 whole entry): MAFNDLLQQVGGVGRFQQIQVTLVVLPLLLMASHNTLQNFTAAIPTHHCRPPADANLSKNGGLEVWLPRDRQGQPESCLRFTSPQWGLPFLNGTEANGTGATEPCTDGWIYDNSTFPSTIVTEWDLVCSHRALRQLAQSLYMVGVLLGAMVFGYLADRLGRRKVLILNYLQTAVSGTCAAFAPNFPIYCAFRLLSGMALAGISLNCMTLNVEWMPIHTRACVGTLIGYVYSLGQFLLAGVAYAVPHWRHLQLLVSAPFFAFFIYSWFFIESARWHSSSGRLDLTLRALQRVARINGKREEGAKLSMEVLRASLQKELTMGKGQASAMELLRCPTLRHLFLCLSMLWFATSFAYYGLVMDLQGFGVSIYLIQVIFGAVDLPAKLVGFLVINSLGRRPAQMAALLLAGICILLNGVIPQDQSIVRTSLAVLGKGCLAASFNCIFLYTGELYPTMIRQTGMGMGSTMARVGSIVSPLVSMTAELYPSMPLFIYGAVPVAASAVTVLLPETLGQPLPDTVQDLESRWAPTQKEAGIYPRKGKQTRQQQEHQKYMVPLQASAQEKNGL
Procedure, shortened: (§2)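 Stably transfected HEK293 cells (human OAT1, OAT3, OCT1, OCT2, OATP1B3, OATP2B1) and mock cells were assayed 16 h after seeding in HEPES uptake buffer, pH 7.2, with fluorescent probe ± compound. Incubation was 5 min for OAT1/3 and OATPs, and 10 min for OCT1/2. Reference inhibitors were probenecid (OATs), quinine (OCTs) and rifampicin (OATPs). Uptake was stopped with ice-cold PBS and cells were lysed in Tris/Triton. Fluorescence was normalised to BCA protein; triplicates, repeated 2–3 times.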

[7] = molecular target: T2, Organic anion transporter 3 (Homo sapiens, UniProt Q8TCC7); test: Inhibition of human OAT3 expressed in HEK293 cells assessed as 6-CF uptake after 5 mins by fluorescence assay; format: cell-based; conditions: for inhibition (INH): human, hek293, 5 min; procedure, shortened: as §2
T2 sequence (Q8TCC7 whole entry): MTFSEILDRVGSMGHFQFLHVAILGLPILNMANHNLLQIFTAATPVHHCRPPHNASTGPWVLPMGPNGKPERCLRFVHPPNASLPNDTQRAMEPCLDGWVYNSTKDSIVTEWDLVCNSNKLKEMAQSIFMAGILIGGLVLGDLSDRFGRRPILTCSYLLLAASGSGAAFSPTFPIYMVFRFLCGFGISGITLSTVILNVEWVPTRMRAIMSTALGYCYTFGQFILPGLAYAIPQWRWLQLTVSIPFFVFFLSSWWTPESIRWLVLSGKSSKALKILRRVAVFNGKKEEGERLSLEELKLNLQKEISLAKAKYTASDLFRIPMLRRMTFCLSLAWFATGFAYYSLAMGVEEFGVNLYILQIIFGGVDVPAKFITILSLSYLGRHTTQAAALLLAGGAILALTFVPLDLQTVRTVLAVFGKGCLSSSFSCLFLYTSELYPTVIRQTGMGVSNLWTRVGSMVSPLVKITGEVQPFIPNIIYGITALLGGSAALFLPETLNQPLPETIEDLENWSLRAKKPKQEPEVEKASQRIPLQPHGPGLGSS

[8] = molecular target: T3, Solute carrier organic anion transporter family member 2B1 (Homo sapiens, UniProt O94956); test: Inhibition of human OATP2B1 expressed in HEK293 cells assessed as DBF uptake after 5 mins by fluorescence assay; format: cell-based; conditions: for inhibition (INH): human, hek293, 5 min; procedure, shortened: as §2
T3 sequence (O94956 whole entry): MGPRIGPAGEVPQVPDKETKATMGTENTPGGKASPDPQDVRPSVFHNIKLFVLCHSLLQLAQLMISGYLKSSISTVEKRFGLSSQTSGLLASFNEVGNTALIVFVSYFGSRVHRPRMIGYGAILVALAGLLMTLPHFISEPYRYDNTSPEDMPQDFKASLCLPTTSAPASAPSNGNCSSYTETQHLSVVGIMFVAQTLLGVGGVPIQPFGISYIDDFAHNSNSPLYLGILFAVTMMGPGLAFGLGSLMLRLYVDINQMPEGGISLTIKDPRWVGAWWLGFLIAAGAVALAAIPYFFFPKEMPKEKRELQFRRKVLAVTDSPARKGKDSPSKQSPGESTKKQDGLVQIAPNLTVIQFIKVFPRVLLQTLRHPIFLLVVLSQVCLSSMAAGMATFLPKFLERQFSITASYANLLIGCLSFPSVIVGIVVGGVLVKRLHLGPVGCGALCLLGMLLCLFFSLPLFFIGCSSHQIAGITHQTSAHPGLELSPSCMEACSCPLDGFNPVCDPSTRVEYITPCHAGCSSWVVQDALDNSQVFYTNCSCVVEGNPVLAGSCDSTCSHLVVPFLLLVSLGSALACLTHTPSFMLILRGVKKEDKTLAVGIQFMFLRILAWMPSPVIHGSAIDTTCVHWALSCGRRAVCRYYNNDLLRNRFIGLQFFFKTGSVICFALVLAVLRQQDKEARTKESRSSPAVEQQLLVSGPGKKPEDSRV

[9] = test system: HEK293; test: Toxicity in HEK293 cells assessed as effect on total protein up to 200 uM after 10 mins; format: cell-based; conditions: human, hek293, 10 min
Procedure, shortened: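 HEK293-mock cells were exposed to 100 or 200 μM for 10 min, and total cellular protein was then measured.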

Row | Structure (SMILES) | IC50 [1] | Activity [2] | Activity [3] | Activity [4] | Activity [5] | IC50 [6] | inhibition (INH) [6] | IC50 [7] | inhibition (INH) [7] | IC50 [8] | inhibition (INH) [8] | Activity [9]
1 | COc1ccc(/C=C\c2cc(OC)c(OC)c(OC)c2)cc1O [COMBRETASTATIN A4] | 0.72 µM | Active | Active | Toxic | Toxic | 41.4 µM | Dose-dependent effect | 16.4 µM | Dose-dependent effect | 12.3 µM | Dose-dependent effect | Non-Toxic
2 | COc1ccc(/C=C\c2cc(OC)c(OC)c(OC)c2)cc1O[C@@H]1O[C@H](CO)[C@@H](O)[C@H](O)[C@H]1O | 6.91 µM | Active | Active | Toxic | Toxic | > 200 µM | Dose-dependent effect | > 200 µM | Dose-dependent effect | > 200 µM | Dose-dependent effect | Non-Toxic
